The target in assay [1] is Voltage-dependent L-type calcium channel subunit alpha-1C (Rattus norvegicus, UniProt P22002). Description: In vitro inhibition of K+ induced contractions of the isolated rat aorta. Type of assay: functional, tissue-based.
Another assay is filed under the species Rattus norvegicus. The assay can be described thus: In vitro inhibition of veratridine induced rat myocardiac cell death. It is filed as functional.
Assay [2] concerns the target T1, Seed linoleate 13S-lipoxygenase-1 (Glycine max) (UniProt P08170).
T1 sequence (whole entry): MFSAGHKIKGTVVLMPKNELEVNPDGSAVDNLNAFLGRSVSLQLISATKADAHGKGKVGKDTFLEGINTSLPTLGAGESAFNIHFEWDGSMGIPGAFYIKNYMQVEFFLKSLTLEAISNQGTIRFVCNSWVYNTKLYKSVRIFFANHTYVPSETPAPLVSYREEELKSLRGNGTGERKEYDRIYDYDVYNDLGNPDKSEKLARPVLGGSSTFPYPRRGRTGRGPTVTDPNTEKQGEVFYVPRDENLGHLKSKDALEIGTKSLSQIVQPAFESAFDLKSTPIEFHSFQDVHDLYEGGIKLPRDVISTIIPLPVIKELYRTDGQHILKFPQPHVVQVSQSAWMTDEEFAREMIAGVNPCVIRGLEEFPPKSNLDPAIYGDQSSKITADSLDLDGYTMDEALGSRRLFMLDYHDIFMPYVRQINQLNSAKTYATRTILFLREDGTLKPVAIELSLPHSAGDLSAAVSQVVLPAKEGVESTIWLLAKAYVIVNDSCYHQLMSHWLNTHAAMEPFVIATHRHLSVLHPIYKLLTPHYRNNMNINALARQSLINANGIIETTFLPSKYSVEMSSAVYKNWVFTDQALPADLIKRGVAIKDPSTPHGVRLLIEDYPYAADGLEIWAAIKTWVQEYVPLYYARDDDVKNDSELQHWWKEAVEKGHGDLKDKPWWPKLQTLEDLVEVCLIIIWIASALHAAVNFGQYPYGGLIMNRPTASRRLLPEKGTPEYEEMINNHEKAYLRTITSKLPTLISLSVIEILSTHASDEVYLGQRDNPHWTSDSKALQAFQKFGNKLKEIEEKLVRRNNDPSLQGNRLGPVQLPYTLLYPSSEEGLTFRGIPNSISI
Description: In vitro inhibition of rabbit LDL oxidation by soybean lipoxygenase at 5 uM. It is filed as functional. Summed up: (§1)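 Compound added to rabbit LDL (Havel method), then soybean lipoxygenase type-IS at 40 μg/mL final. Incubated 24 h at 37 °C in a CO2 incubator. Oxidized LDL separated by gel-permeation chromatography, and fluorescence of the LDL fraction read at ex 360/em 430 nm. Expressed as percent of control.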

Assay [3] has as its target T1, Seed linoleate 13S-lipoxygenase-1 (Glycine max). The assay can be described thus: In vitro inhibition of rabbit LDL oxidation by soybean lipoxygenase at 0.5 uM. Type of assay: functional. Summed up: as §1
The target is the same in assay [4]. Description: In vitro inhibition of rabbit LDL oxidation by soybean lipoxygenase. Type of assay: functional. Details: scale not given: the % may be the effect or the level left. The method, boiled down: as §1

Each structure is given as a SMILES string. Values joined by “and” are separate entries in the source; they are usually repeats but may differ in a detail not shown here. Equal entries are not always repeated.

Voltage-dependent L-type calcium channel subunit alpha-1C, sequence (P22002 whole entry): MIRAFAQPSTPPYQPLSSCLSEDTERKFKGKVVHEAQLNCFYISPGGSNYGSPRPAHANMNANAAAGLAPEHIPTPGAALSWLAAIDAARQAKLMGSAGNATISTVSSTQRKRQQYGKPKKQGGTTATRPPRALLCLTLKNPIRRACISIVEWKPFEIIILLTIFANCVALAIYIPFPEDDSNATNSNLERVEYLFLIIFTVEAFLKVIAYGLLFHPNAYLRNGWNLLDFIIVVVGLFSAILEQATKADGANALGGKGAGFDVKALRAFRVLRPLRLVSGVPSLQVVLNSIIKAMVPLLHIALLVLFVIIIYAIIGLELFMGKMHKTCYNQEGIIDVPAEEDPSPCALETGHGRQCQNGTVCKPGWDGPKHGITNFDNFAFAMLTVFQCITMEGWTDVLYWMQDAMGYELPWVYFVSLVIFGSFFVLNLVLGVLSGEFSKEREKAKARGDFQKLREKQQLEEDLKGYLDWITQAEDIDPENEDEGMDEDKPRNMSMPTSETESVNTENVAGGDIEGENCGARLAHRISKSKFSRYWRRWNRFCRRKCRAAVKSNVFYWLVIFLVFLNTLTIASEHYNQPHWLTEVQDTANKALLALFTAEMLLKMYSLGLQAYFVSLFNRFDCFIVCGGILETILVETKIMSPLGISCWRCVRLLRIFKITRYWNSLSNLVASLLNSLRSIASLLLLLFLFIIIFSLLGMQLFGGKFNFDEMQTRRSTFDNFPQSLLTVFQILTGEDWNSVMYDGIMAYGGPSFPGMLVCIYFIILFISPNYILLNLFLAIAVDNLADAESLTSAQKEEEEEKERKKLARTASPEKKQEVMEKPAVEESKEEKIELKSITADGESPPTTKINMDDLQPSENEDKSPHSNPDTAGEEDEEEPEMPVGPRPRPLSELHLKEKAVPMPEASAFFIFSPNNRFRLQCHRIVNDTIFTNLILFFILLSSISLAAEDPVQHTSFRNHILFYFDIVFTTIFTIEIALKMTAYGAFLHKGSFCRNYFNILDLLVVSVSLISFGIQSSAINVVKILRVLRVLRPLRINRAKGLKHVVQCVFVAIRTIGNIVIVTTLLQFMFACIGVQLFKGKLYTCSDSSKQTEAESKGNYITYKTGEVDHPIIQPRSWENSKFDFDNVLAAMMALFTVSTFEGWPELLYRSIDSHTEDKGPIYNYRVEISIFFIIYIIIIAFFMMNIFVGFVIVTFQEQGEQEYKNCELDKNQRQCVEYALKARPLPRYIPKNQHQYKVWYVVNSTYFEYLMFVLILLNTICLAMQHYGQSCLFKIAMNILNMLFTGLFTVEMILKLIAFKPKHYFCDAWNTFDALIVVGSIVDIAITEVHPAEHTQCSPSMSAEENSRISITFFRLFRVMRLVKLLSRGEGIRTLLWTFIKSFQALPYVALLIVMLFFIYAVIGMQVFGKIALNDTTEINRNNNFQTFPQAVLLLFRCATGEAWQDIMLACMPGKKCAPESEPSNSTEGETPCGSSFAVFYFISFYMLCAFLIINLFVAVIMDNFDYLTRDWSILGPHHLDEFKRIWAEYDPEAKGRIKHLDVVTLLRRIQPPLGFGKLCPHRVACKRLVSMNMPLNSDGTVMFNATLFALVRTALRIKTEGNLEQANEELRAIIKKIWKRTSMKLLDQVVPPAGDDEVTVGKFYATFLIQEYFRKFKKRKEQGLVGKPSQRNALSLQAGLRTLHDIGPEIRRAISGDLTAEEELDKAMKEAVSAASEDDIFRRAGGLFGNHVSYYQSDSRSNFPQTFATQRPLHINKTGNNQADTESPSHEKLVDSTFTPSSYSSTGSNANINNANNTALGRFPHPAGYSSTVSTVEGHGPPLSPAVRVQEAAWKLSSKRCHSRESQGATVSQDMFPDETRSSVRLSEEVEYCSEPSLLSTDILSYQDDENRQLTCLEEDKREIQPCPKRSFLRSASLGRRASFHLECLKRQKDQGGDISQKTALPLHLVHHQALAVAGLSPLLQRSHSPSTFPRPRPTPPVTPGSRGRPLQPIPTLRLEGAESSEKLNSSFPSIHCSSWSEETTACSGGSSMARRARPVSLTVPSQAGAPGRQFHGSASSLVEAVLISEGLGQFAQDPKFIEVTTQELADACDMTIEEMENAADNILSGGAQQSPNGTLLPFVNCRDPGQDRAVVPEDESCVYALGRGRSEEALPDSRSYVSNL

For `CN(CCCN1C(=O)CSC1c1cc(C(C)(C)C)c(O)c(C(C)(C)C)c1)CC(O)COc1ccc2c(c1)OCO2` (centres undefined), the IC50 in assay [1] amounted to 430 nM.

`COc1ccc(OCCN(C)CCCN2C(=O)CSC2c2cc(C(C)(C)C)c(O)c(C(C)(C)C)c2)cc1OC` (centres undefined): in the assay filed under Rattus norvegicus, the “IC>80” value was determined as 1 µM. The IC50 in assay [1] is 180 nM.

As to `CNCCCN1C(=O)CSC1c1cc(C(C)(C)C)c(O)c(C(C)(C)C)c1` (centres undefined), in assay [1], the IC50 was found to be 2400 nM.

Regarding `CC(C)(C)c1cc(C2SCC(=O)N2CCCN)cc(C(C)(C)C)c1O` (centres undefined), in assay [1], the IC50 is 4400 nM.

As to `CC(C)(C)c1cc(C2SCC(=O)N2CCCN2CCC(Cc3ccccc3)CC2)cc(C(C)(C)C)c1O` (centres undefined), the “IC>80” value in the assay listed under Rattus norvegicus came out at 0.32 µM. Further, the IC50 in assay [1] is 210 nM.

Turning to `COc1ccc(CN(C)CCCN2C(=O)CSC2c2cc(C(C)(C)C)c(O)c(C(C)(C)C)c2)cc1OC` (centres undefined), the “IC>80” value in the assay filed under Rattus norvegicus stood at 1 µM.

On to `CN(C)CCCN1C(=O)CSC1c1cc(C(C)(C)C)c(O)c(C(C)(C)C)c1` (centres undefined), for which the IC50 in assay [1] is 1500 nM.

Consider `CN(CCCN1C(=O)CSC1c1cc(C(C)(C)C)c(O)c(C(C)(C)C)c1)CCOc1ccc2c(c1)OCO2` (centres undefined), for which, in the assay listed under Rattus norvegicus, the “IC>80” value turned out to be 0.32 µM. Also, the LDL oxidation remaining (% of control) in assay [2] is 3%. In addition, in assay [1], the IC50 was 62 nM. In assay [3], this compound gave an LDL oxidation, % of control of 12.9%.

Consider `CCOCCN(C)CCCN1C(=O)CSC1c1cc(C(C)(C)C)c(O)c(C(C)(C)C)c1` (centres undefined), for which the IC50 in assay [1] was 840 nM.

On to `COc1cc2c(cc1OC)CN(CCCN1C(=O)CSC1c1cc(C(C)(C)C)c(O)c(C(C)(C)C)c1)CC2` (centres undefined), for which the “IC>80” value in the assay filed under Rattus norvegicus is 1 µM. Also, in assay [1], the IC50 amounted to 200 nM.

For the compound `COc1ccc(CCN(C)CCCN2C(=O)CSC2c2cc(C(C)(C)C)c(O)c(C(C)(C)C)c2)cc1OC` (centres undefined), in the assay listed under Rattus norvegicus, the “IC>80” value came out at 1 µM. In addition, in assay [2], the LDL oxidation remaining (% of control) is 0.6%. In addition, the IC50 in assay [1] came to 93 nM. In assay [3], the LDL oxidation, % of control was determined as 8.7%.

For `COc1ccc([C@@H]2Sc3ccccc3N(CCN(C)C)C(=O)[C@@H]2OC(C)=O)cc1` [DILTIAZEM], in the assay listed under Rattus norvegicus, the “IC>80” value is above 10 µM. Moreover, the LDL oxidation remaining (% of control) in assay [2] stood at 111%. The LDL oxidation, % of control in assay [3] was found to be 109%.

For `CN(CCCN1C(=O)CSC1c1cc(C(C)(C)C)c(O)c(C(C)(C)C)c1)CC(O)COc1ccccc1` (centres undefined), the IC50 in assay [1] turned out to be 420 nM.

On to `Cc1c(C)c2c(c(C)c1O)CC[C@@](C)(CCC[C@H](C)CCC[C@H](C)CCCC(C)C)O2`, for which the LDL oxidation remaining (% of control) in assay [2] turned out to be 13.2%. Besides, the LDL oxidation, % of control in assay [3] is 60.2%.

Turning to `CN(c1nc2ccccc2s1)C1CCN(CCCN2C(=O)CSC2c2cc(C(C)(C)C)c(O)c(C(C)(C)C)c2)CC1` (centres undefined), in the assay filed under Rattus norvegicus, the “IC>80” value was determined as 1 µM. Also, the LDL oxidation remaining (% of control) in assay [2] is 4.9%. In assay [1], the IC50 was 230 nM. This compound also gave an LDL oxidation, % of control in assay [3] of 25.8%.

As for `COc1ccc(OCCN(C)CCCN2C(=O)CSC2c2cc(C(C)(C)C)c(O)c(C(C)(C)C)c2)cc1` (centres undefined), the half-inhibitory concentration (IC50) in assay [1] was 230 nM.

With `COc1cc(OCCN(C)CCCN2C(=O)CSC2c2cc(C(C)(C)C)c(O)c(C(C)(C)C)c2)cc(OC)c1OC` (centres undefined), the IC50 in assay [1] turned out to be 300 nM.

On to `CN(CCCN1C(=O)CSC1c1cc(C(C)(C)C)c(O)c(C(C)(C)C)c1)Cc1ccccc1` (centres undefined), for which, in assay [1], the IC50 was 600 nM.

Consider `CN(CCCN1C(=O)CSC1c1cc(C(C)(C)C)c(O)c(C(C)(C)C)c1)Cc1ccc2c(c1)OCO2` (centres undefined), for which the IC50 in assay [1] stood at 250 nM.

With `CN(C)CCN(C)CCCN1C(=O)CSC1c1cc(C(C)(C)C)c(O)c(C(C)(C)C)c1` (centres undefined), the IC50 in assay [1] is 1700 nM.

Consider `CN(c1nc2ccccc2s1)C1CCN(CCCCOc2ccc(F)cc2)CC1`, for which, in the assay filed under Rattus norvegicus, the “IC>80” value was found to be 0.032 µM. The IC50 in assay [1] stood at 760 nM.

In the case of `CN(CCCN1C(=O)CSC1c1cc(C(C)(C)C)c(O)c(C(C)(C)C)c1)CC1CC1` (centres undefined), the IC50 in assay [1] was found to be 1200 nM.

Regarding `Cc1cc(C(C)(C)C)c(O)c(C(C)(C)C)c1`, in assay [4], the Control is 19.7% and 0.9%.

(Values after ChEMBL document CHEMBL1131614, “Novel calcium antagonists with both calcium overload inhibition and antioxidant activity. 1. 2-(3, 5-di-tert-butyl-4-hydroxyphenyl)-3-(aminopropyl)thiazolidinones” (J Med Chem, 1998).)
